A word on the IC50: it is the concentration that inhibits the measured activity by half.

Experimental findings from ChEMBL document CHEMBL1649336, “Isolation and characterization of minor analogues of silvestrol and other constituents from a large-scale re-collection of Aglaia foveolata” (J Nat Prod, 2010) are described below.

One test relates to HT-29. The test is described as follows: Cytotoxicity against human HT-29 cells after 3 days by sulforhodamine B assay. Conditions: HT-29, 72 h, read-out: ED50 (the source's name). Format: functional. In short, it runs like this:
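HT-29 (ATCC) cells grown in MEME with 10% FBS and antibiotics at 37 °C, 5% CO2, used one day after a medium change at 60–70% confluence. 9500 cells/well exposed in triplicate to serial dilutions (10% DMSO vehicle, also the control) for 3 days. Cells fixed with cold TCA, stained with 0.4% SRB, dye solubilized in 10 mM Tris (pH 10), A515 read. ED50 by nonlinear regression.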
Background: In SRB staining, fixed cells bind dye roughly in proportion to their protein.

Another test deals with Transcription factor p65 (Homo sapiens, UniProt Q04206). The test is described as follows: Inhibition of NF-kappaB p65 isolated from nuclear extract of human HeLa cells assessed as blockade of binding to biotinylated consesus sequence by chemiluminescence assay. In kind it is cell-free.
Chain of Transcription factor p65 (Q04206 whole entry): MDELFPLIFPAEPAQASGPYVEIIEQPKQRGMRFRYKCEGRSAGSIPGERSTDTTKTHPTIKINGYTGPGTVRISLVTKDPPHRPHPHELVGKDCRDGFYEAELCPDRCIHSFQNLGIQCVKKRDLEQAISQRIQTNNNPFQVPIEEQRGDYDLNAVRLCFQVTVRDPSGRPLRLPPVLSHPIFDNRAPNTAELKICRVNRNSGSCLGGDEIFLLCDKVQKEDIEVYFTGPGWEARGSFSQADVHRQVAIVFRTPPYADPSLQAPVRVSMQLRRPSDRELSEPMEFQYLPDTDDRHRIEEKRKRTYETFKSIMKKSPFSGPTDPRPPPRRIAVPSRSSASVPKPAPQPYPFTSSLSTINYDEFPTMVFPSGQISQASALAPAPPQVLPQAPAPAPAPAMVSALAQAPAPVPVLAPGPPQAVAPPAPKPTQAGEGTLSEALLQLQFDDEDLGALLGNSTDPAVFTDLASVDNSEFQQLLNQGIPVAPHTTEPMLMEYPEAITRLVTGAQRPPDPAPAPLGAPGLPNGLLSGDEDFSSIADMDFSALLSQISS

Turning to `COC(=O)[C@H]1[C@@H](O)[C@@]2(O)c3c(OC)cc(O[C@@H]4O[C@@H]([C@H](O)CO)CO[C@@H]4OC)cc3O[C@@]2(c2ccc(OC)cc2)[C@@H]1c1ccccc1`, in the test on HT-29, the EC50 worked out at 2290 nM. As to `COC(=O)[C@H]1[C@@H](O)[C@@]2(O)c3c(OC)cc(O[C@@H]4O[C@@H]([C@@H](O)CO)CO[C@@H]4OC)cc3O[C@@]2(c2ccc(OC)cc2)[C@@H]1c1ccccc1`, the EC50 in the test with HT-29 was found to be 1070 nM. Regarding `CC(C)(O)[C@@H]1CC[C@@]2(O)CC[C@]3(C)[C@H](CC[C@@H]4[C@@]5(C)CCC(=O)C(C)(C)[C@H]5CC[C@]43C)[C@H]2O1`, the IC50 at Transcription factor p65 was more than 20000 nM. For the same molecule, in the test on HT-29, the EC50 is more than 10000 nM. Turning to `CC(C)(O)[C@@H]1CC[C@](C)([C@H]2CC[C@]3(C)[C@@H]2CC[C@@H]2[C@@]4(C)CCC(=O)OC(C)(C)[C@@H]4CC[C@]23C)O1`, the IC50 on Transcription factor p65 is more than 20000 nM. Besides, the EC50 with HT-29 was more than 10000 nM. In the case of `CC(C)(O)[C@@H]1CC[C@@](C)([C@H]2CC[C@]3(C)[C@@H]2CC[C@@H]2[C@@]4(C)CCC(=O)OC(C)(C)[C@@H]4CC[C@]23C)O1`, the half-inhibitory concentration (IC50) at Transcription factor p65 was more than 20000 nM. The EC50 in the test on HT-29 was more than 10000 nM.

Regarding `CC(C)C1=CC2=C(CO)C(=O)C[C@@H](O)[C@]2(C)CC1`, the IC50 on Transcription factor p65 was more than 20000 nM. Also, the EC50 in the test on HT-29 was more than 10000 nM.

Turning to `COC(=O)[C@H]1[C@@H](O)[C@@]2(O)c3c(OC)cc(O[C@@H]4O[C@@H]([C@@H](O)CO)CO[C@H]4OC)cc3O[C@@]2(c2ccc(OC)cc2)[C@@H]1c1ccccc1` [2'-EPISILVESTROL], the EC50 in the test with HT-29 came to 1 nM. As for `CC[C@@]1(O)C(=O)OCc2c1cc1n(c2=O)Cc2cc3ccccc3nc2-1` [CAMPTOTHECIN], the EC50 in the test with HT-29 worked out at 60 nM. For `CC(=O)O[C@H]1C(=O)[C@@]2(C)[C@H]([C@H](OC(=O)c3ccccc3)[C@]3(O)C[C@H](OC(=O)[C@H](O)[C@@H](NC(=O)c4ccccc4)c4ccccc4)C(C)=C1C3(C)C)[C@]1(OC(C)=O)CO[C@@H]1C[C@@H]2O` [PACLITAXEL], the EC50 in the test on HT-29 was 0.6 nM. On to `COC(=O)[C@H]1[C@@H](O)[C@@]2(O)c3c(OC)cc(O[C@@H]4O[C@@H]([C@H](O)CO)CO[C@H]4OC)cc3O[C@@]2(c2ccc(OC)cc2)[C@@H]1c1ccccc1` [SILVESTROL], for which the half-maximal inhibitory concentration (IC50) at Transcription factor p65 was more than 20000 nM. In addition, in the test on HT-29, the EC50 was determined as 0.7 nM.
